Drawing on ChEMBL document CHEMBL1126811, “Fluorinated and iodinated dopamine agents: D2 imaging agents for PET and SPECT” (J Med Chem, 1993), this text covers Dose/organ and Dose/g for two molecules.

Molecules are shown by their SMILES.

Data set [1] deals with Rattus norvegicus. The experiment in a line: Biodistribution of radioligand [125I]FIDA1 in thyroid of rat after 30 minutes after an intravenous injection is given (average of 2 rats). Type of data set: ADME, organism-based, Thyroid gland. The following applies: in vivo, 0.5 h.
The test system of data set [2] is Rattus norvegicus. The experiment in a line: Uptake of radioligand [125I]FIDA1 by cerebellum in rat after 2 minutes after an intravenous injection is given (average of 3 rats). The following applies: in vivo. Type of data set: ADME, organism-based. An outline of the steps:
(§1)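 Male Sprague–Dawley rats (225–300 g) under ether anesthesia received radioiodinated tracer (8–10 μCi in 0.2 mL saline) into the femoral vein. They were killed by cardiac excision at set times. Cortex, striatum, hippocampus and cerebellum were dissected, weighed and gamma-counted. Results are % dose/gram against diluted injected dose.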

The test system of data set [3] is Rattus norvegicus. As to the kind of experiment: Biodistribution of radioligand [125I]FIDA1 in muscle of rat after 120 minutes after an intravenous injection is given (average of 2 rats). In kind it is ADME, organism-based, Muscle tissue. The following applies: in vivo, 2 h.
For data set [4], the system named is Rattus norvegicus. As to the kind of experiment: Biodistribution of radioligand [125I]FIDA1 in lung of rat after 60 minutes after an intravenous injection is given (average of 3 rats). Type of data set: ADME, organism-based. Conditions: in vivo, 1 h. In short, it runs like this: (§2)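 Male Sprague–Dawley rats (225–300 g) were given 0.2 mL saline containing the radioiodinated ligand (8–10 μCi) into the femoral vein under ether anesthesia. They were killed at set times by cardiac excision. Organs were weighed and γ-counted against diluted aliquots of the injected dose and expressed as % dose/organ. Blood and muscle were taken as 7% and 40% of body weight. Three rats were used per point.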

Data set [5] relates to Rattus norvegicus. As to the kind of experiment: Uptake of radioligand [125I]-FIDA1 by cerebellum in rat after 30 minutes after an intravenous injection is given (average of 2 rats). In kind it is ADME, organism-based. The following applies: in vivo, 0.5 h. An outline of the steps:
as §1

The test system of data set [6] is Rattus norvegicus. The experiment in a line: Uptake of radioligand [125I]-FIDA1 by hippo-campus in rat after 60 minutes after an intravenous injection is given (average of 3 rats). The following applies: in vivo, 1 h. In kind it is ADME, organism-based. In short, it runs like this: as §1
Data set [7] relates to Rattus norvegicus. The experiment in a line: Uptake of radioligand [125I]FIDA1 by hippo-campus in rat after 30 minutes after an intravenous injection is given (average of 2 rats). In kind it is ADME, organism-based. The following applies: in vivo, 0.5 h. An outline of the steps:
as §1

The subject of data set [8] is Rattus norvegicus. The experiment in a line: Biodistribution of radioligand [125I]FIDA1 in spleen of rat after 30 minutes after an intravenous injection is given (average of 2 rats). In kind it is ADME, organism-based. Conditions: in vivo, 0.5 h.
The test system of data set [9] is Rattus norvegicus. As to the kind of experiment: Biodistribution of radioligand [125I]FIDA1 in heart of rat after 30 minutes after an intravenous injection is given (average of 2 rats). In kind it is ADME, organism-based. The following applies: in vivo, 0.5 h.
Data set [10] deals with Rattus norvegicus. The experiment in a line: Biodistribution of radioligand [125I]FIDA1 in muscle of rat after 30 minutes after an intravenous injection is given (average of 2 rats). Type of data set: ADME, organism-based, Muscle tissue. The following applies: in vivo, 0.5 h.
Data set [11] has as its system Rattus norvegicus. The experiment in a line: Biodistribution of radioligand [125I]FIDA1 in skin of rat after 30 minutes after an intravenous injection is given (average of 2 rats). In kind it is ADME, organism-based, Zone of skin. Conditions: in vivo, 0.5 h.
The test system of data set [12] is Rattus norvegicus. As to the kind of experiment: Uptake of radioligand [125I]FIDA1 by hippo-campus in rat after 120 minutes after an intravenous injection is given (average of 3 rats). Conditions: in vivo, 2 h. In kind it is ADME, organism-based. In short, it runs like this: as §1
In data set [13] the test system is Rattus norvegicus. The experiment in a line: Uptake of radioligand [125I]FIDA1 by cortex in rat after 30 minutes after an intravenous injection is given (average of 2 rats). Type of data set: ADME, organism-based. Conditions: in vivo, 0.5 h. An outline of the steps: as §1
The test system of data set [14] is Rattus norvegicus. The experiment in a line: Biodistribution of radioligand [125I]FIDA1 in liver of rat after 30 minutes after an intravenous injection is given (average of 2 rats). In kind it is ADME, organism-based. The following applies: in vivo, 0.5 h.
Data set [15] deals with Rattus norvegicus. The experiment in a line: Biodistribution of radioligand [125I]FIDA1 in blood of rat after 60 minutes after an intravenous injection is given (average of 3 rats). In kind it is ADME, organism-based. Conditions: in vivo, 1 h. An outline of the steps: as §2
The test system of data set [16] is Rattus norvegicus. The experiment in a line: Uptake of radioligand [125I]FIDA1 by hippo-campus in rat after 2 minutes after an intravenous injection is given (average of 3 rats). The following applies: in vivo. Type of data set: ADME, organism-based. An outline of the steps:
as §1

Data set [17] relates to Rattus norvegicus. The experiment in a line: Biodistribution of radioligand [125I]FIDA1 in lung of rat after 30 minutes after an intravenous injection is given (average of 2 rats). The following applies: in vivo, 0.5 h. Type of data set: ADME, organism-based.
Data set [18] relates to Rattus norvegicus. As to the kind of experiment: Uptake of radioligand [125I]FIDA1 by striatum in rat after 30 minutes after an intravenous injection is given (average of 2 rats). Type of data set: ADME, organism-based. Conditions: in vivo, 0.5 h. An outline of the steps: as §1
In data set [19] the test system is Rattus norvegicus. As to the kind of experiment: Biodistribution of radioligand [125I]FIDA1 in brain of rat after 30 minutes after an intravenous injection is given (average of 2 rats). Type of data set: ADME, organism-based. Conditions: in vivo, 0.5 h.
The test system of data set [20] is Rattus norvegicus. As to the kind of experiment: Uptake of radioligand [125I]FIDA1 by cerebellum in rat after 30 minutes after an intravenous injection is given (average of 3 rats). In kind it is ADME, organism-based. The following applies: in vivo, 0.5 h. In short, it runs like this: as §1
Data set [21] relates to Rattus norvegicus. As to the kind of experiment: Biodistribution of radioligand [125I]FIDA1 in liver of rat after 30 minutes after an intravenous injection is given (average of 3 rats). Conditions: in vivo, 0.5 h. Type of data set: ADME, organism-based. In short, it runs like this: as §2
In data set [22] the test system is Rattus norvegicus. The experiment in a line: Biodistribution of radioligand [125I]FIDA1 in lung of rat after 30 minutes after an intravenous injection is given (average of 3 rats). Type of data set: ADME, organism-based. Conditions: in vivo, 0.5 h. In short, it runs like this:
as §2

The test system of data set [23] is Rattus norvegicus. The experiment in a line: Biodistribution of radioligand [125I]FIDA1 in blood of rat after 120 minutes after an intravenous injection is given (average of 3 rats). In kind it is ADME, organism-based. The following applies: in vivo, 2 h. In short, it runs like this: as §2
The test system of data set [24] is Rattus norvegicus. The experiment in a line: Biodistribution of radioligand [125I]FIDA1 in thyroid of rat after 30 minutes after an intravenous injection is given (average of 3 rats). Conditions: in vivo, 0.5 h. In kind it is ADME, organism-based, Thyroid gland. In short, it runs like this:
as §2

Data set [25] deals with Rattus norvegicus. As to the kind of experiment: Uptake of radioligand [125I]FIDA1 by hippocampus in rat after 2 minutes after an intravenous injection is given (average of 3 rats). Conditions: in vivo. Type of data set: ADME, organism-based. In short, it runs like this: as §1
Data set [26] relates to Rattus norvegicus. The experiment in a line: Biodistribution of radioligand [125I]FIDA1 in muscle of rat after 120 minutes after an intravenous injection is given (average of 3 rats). Conditions: in vivo, 2 h. Type of data set: ADME, organism-based, Muscle tissue. In short, it runs like this: as §2
In data set [27] the test system is Rattus norvegicus. As to the kind of experiment: Biodistribution of radioligand [125I]FIDA1 in spleen of rat after 30 minutes after an intravenous injection is given (average of 3 rats). In kind it is ADME, organism-based. The following applies: in vivo, 0.5 h. In short, it runs like this: as §2
Data set [28] has as its system Rattus norvegicus. As to the kind of experiment: Biodistribution of radioligand [125I]FIDA1 in heart of rat after 30 minutes after an intravenous injection is given (average of 3 rats). In kind it is ADME, organism-based. Conditions: in vivo, 0.5 h. In short, it runs like this:
as §2

Data set [29] concerns Rattus norvegicus. As to the kind of experiment: Biodistribution of radioligand [125I]FIDA1 in muscle of rat after 30 minutes after an intravenous injection is given (average of 3 rats). Type of data set: ADME, organism-based, Muscle tissue. The following applies: in vivo, 0.5 h. In short, it runs like this:
as §2

For data set [30], the system named is Rattus norvegicus. The experiment in a line: Biodistribution of radioligand [125I]FIDA1 in skin of rat after 30 minutes after an intravenous injection is given (average of 3 rats). In kind it is ADME, organism-based, Zone of skin. Conditions: in vivo, 0.5 h. In short, it runs like this:
as §2

Data set [31] has as its system Rattus norvegicus. As to the kind of experiment: Biodistribution of radioligand [125I]FIDA1 in brain of rat after 30 minutes after an intravenous injection is given (average of 3 rats). In kind it is ADME, organism-based. The following applies: in vivo, 0.5 h. An outline of the steps: as §2
In data set [32] the test system is Rattus norvegicus. As to the kind of experiment: Uptake of radioligand [125I]-FIDA1 by hippocampus in rat after 30 minutes after an intravenous injection is given (average of 3 rats). Type of data set: ADME, organism-based. Conditions: in vivo, 0.5 h. An outline of the steps: as §1
The test system of data set [33] is Rattus norvegicus. As to the kind of experiment: Uptake of radioligand [125I]FIDA1 by hippocampus in rat after 60 minutes after an intravenous injection is given (average of 3 rats). Type of data set: ADME, organism-based. The following applies: in vivo, 1 h. In short, it runs like this: as §1
Data set [34] concerns Rattus norvegicus. The experiment in a line: Uptake of radioligand [125I]FIDA1 by hippocampus in rat after 120 minutes after an intravenous injection is given (average of 3 rats). In kind it is ADME, organism-based. The following applies: in vivo, 2 h. In short, it runs like this:
as §1

Data set [35] concerns Rattus norvegicus. The experiment in a line: Uptake of radioligand [125I]-FIDA1 by cortex in rat after 30 minutes after an intravenous injection is given (average of 3 rats). In kind it is ADME, organism-based. The following applies: in vivo, 0.5 h. An outline of the steps: as §1
The subject of data set [36] is Rattus norvegicus. As to the kind of experiment: Uptake of radioligand [125I]FIDA1 by striatum in rat after 30 minutes after an intravenous injection is given (average of 3 rats). In kind it is ADME, organism-based. Conditions: in vivo, 0.5 h. An outline of the steps:
as §1

Take `COc1cc(I)cc(C(=O)NC[C@@H]2CCCN2Cc2ccc(F)cc2)c1OC`: the Dose/organ in data set [1] turned out to be 0.04%; in [3] it was 2.04%; in data set [4], 0.32%; in data set [8], 0.43%; in data set [9], 0.16%; in data set [10] it was 10.87%. Further, the Dose/organ was 7.04% in data set [11]; 12.69% in data set [14]; 0.64% in data set [15]; 1.06% in data set [17]; 0.21% in data set [19]. Also, the Dose/g in [2] came to 0.49%; in data set [5], 0.09%; in data set [6], 0.05%; in data set [7], 0.14%; in [12] it was 0.01%; in data set [13] it was 0.14%. Besides, the Dose/g in data set [16] is 0.47%; in [18], 0.4%.
On to `CCN1CCC[C@H]1CNC(=O)c1cc(I)cc(OC)c1OCCF`, for which the Dose/g is given as 0.16% in [2]; 0.03% in data set [20]; 0.25% in data set [25]; 0.05% in [32]; 0.007% in data set [33]; 0.0006% in [34]. Also, the figures for the Dose/g in [35] and in [36] were 0.05% and 0.24%, respectively. Also, the Dose/organ in data set [21] is on record as 22.4%; in [4] it was 0.14%; in data set [22], 0.66%; in data set [23] it was 0.51%; in data set [24] it was 0.03%; in data set [26], 0.76%. In addition, the Dose/organ was found to be 0.31% in data set [27]; 0.14% in data set [28]; 8.24% in [29]; 4.97% in data set [30]; 0.11% in data set [31]; 0.78% in data set [15].
